Experimental data reported in PubChem BioAssay.
Calls of active or inactive are those of the source.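 The calls were made as follows, unless noted: active = inhibition at or above 50% at 10 µM; inactive = inhibition below 50%.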

Key:
[1] = inhibitors of TNFa-induced NFkB p65 translocation, primary screen, imaging, HUVEC, MLSMR starter and 10KST1 sets (AID 438;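 active = inhibition above 20% together with a positive visual image hit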;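 also: compound added about 3h40 before a 20 min TNFalpha stimulation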;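 as to inhibition: signal is the nuclear over cytoplasmic p65 intensity ratio per well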); conditions: HUVEC TNFa-induced p65 nuclear translocation; cell count: measured here: nuclei count (cytotoxicity indicator), at 2.08 µM; inhibition: at 2 µM, stronger effect = higher value, 0% TNFa-plus-vehicle, 100% no-TNFa wells
[2] = reduction of polyQ htt aggregates in cells – imaging, exon1htt(103Q)mCFP cells, high-content imaging, primary screen (AID 483;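 active = visual image review flags a hit and inhibition of aggregation exceeds 20%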;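 also: compound exposure lasted 3 days before fixation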;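 as to nuclei count: percent of the per-plate median nuclei count of sample wells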); conditions: exon1htt(103Q)mCFP cell line, aggregate imaging, at 2 µM; inhibition of aggregation: stronger effect = higher value; nuclei count: measured here: cell count, toxicity
[3] = endothelial E-selectin expression blockers – imaging, HUVEC, immunofluorescence, MLSMR starter and 10KST1 sets, primary screen (AID 487;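 active = visually confirmed hit in the image check and inhibition above 20%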;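 as to inhibition: signal is fraction of cell area covered by stained E-selectin grains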;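 as to nuclei count: 100% = median nuclei count of all wells on the same plate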); conditions: HUVEC TNFalpha-induced E-selectin immunofluorescence imaging, at 2 µM; inhibition: stronger effect = higher value; nuclei count: measured here: cell number, toxicity
[4] = molecular target: Voltage-gated potassium channel subunit beta-2 (Rattus norvegicus) (UniProt P62483); assay: inhibitors of rat Kvbeta2 reductase activity – biochemical, NADPH fluorescence, primary screen (AID 622;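 active = fluorescence slope higher than the sample average by over 3 SD, cut at about -0.22 in these data, passing the limit was not always enough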;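 also: slope of raw intensity against log time taken from 70 to 1610 s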); conditions: recombinant KvBeta, 4-cyanobenzaldehyde reduction, at 10 µM, stronger effect = higher value
[5] = molecular target: Voltage-gated potassium channel subunit beta-2 (Rattus norvegicus) (UniProt P62483); assay: enhancers of rat Kvbeta2 NADPH turnover – biochemical, NADPH fluorescence, primary screen (AID 623;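 active = NADPH fluorescence slope more negative than the mean of all samples by about 3 SD, 99.7% confidence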;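 also: fluorescence intensity change per second fitted from 20 to 320 s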); conditions: Recombinant KvBeta, NADPH fluorescence decrease slope, 10 min; at 10 µM; stronger effect = lower value
[6] = molecular target: Muscarinic acetylcholine receptor M4 (Homo sapiens) (UniProt P08173); assay: M4-linked GIRK flux change, two-sided – cell-based, HEK293 M4/GIRK, thallium flux, BTC-AM, M4 allosteric agonist project, primary screen (AID 625;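 active = fluorescence slope after compound addition differing from the mean of all tested samples at 99.7% confidence, mostly higher but some lower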;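 also: thallium influx through GIRK channels coupled to M4 in HEK293 cells with BTC-AM dye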); conditions: at 10 µM, actives lie on both sides
Method in brief: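 Material: HEK293 cells with M4 receptor and GIRK channels; Times: cells overnight at 37 °C, BTC-AM loading 1 h, reads 2 min total; Technique: kinetic BTC-AM fluorescence sampled at 1 Hz, 10 s pre-addition baseline; Read-out basis: slope over 15–24 s of trace normalized to starting intensity; Controls: carbachol positive, DMSO negative.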

[7] = blockers of RIG-like receptor reporter activation – cell-based, Sendai virus stimulus, luciferase, 10K MLSCN set, TLR/RLR signaling modifier project, primary screen (AID 602276); conditions: HEK293 RL24 IRF3 luciferase reporter, at 10 µM, stronger effect = higher value;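 also: firefly luciferase from ISG56 promoter only with Renilla not read in this screen; 0% = Sendai virus plus DMSO and 100% = medium plus DMSO without virus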
[8] = TLR3 IRF3 reporter activation blockers – cell-based, poly I:C stimulus, luciferase, 10K MLSCN set, primary screen (AID 602277;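 active = inhibition of the reporter signal at or above 50%; inactive = inhibition below 50%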); conditions: HEK293-TLR3 RL24 IRF3 luciferase reporter, at 10 µM, stronger effect = higher value

Sequence of Voltage-gated potassium channel subunit beta-2 (Rattus norvegicus) (P62483 whole entry, looked up): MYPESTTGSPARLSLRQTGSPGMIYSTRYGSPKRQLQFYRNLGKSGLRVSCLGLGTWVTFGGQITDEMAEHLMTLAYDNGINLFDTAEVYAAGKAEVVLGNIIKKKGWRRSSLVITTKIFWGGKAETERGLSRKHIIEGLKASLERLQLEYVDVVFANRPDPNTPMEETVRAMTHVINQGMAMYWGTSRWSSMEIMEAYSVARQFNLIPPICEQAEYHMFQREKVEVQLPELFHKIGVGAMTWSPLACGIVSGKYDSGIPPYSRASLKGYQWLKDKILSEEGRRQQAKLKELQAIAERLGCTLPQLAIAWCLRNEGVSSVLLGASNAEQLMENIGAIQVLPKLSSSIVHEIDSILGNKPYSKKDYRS
Sequence of Muscarinic acetylcholine receptor M4 (Homo sapiens) (P08173 whole entry, looked up): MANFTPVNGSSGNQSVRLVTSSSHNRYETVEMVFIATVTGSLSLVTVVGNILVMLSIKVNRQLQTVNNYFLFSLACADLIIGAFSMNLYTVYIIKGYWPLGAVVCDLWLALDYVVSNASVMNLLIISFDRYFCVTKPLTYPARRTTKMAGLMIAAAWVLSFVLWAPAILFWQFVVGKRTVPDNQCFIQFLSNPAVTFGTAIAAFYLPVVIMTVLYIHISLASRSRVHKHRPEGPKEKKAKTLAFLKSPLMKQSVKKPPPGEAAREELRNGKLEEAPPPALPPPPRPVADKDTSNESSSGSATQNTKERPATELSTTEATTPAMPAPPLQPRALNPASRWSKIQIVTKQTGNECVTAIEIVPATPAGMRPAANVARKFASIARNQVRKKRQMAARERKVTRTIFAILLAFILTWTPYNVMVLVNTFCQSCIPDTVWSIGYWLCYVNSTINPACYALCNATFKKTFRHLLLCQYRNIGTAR

| Structure (SMILES) | cell count [1] | inhibition [1] | inhibition of aggregation [2] | nuclei count [2] [%] | inhibition [3] | nuclei count [3] [%] | fluorescence slope [4] | NADPH fluorescence slope [5] | fluorescence slope [6] | inhibition [7] | inhibition [8] |
| --- | --- | --- | --- | --- | --- | --- | --- | --- | --- | --- | --- |
| CCOc1ccc(C(=O)N(CN2CCCC2=O)c2ccc(C)cc2)cc1 | 385 | -1.4% (inactive) | -14.5% (inactive) | 118 | 14.5% (inactive) | 84 | -0.53 (inactive) | -5.9e-05 (inactive) | 0.0056 (inactive) | -0.0171% (inactive) | -43.9% (inactive) |
| COc1cccc(C2C(C#N)=C(N)OC3=C2C(=O)CCC3)c1OC(=O)c1ccco1 (centres undefined) | 384 | 4.7% (inactive) | -12.3% (inactive) | 103 | 52.8% (inactive) | 88.3 | -0.513 (inactive) | -3.8e-05 (inactive) | 0.00509 (inactive) | 12.4% (inactive) | 10.4% (inactive) |
| CCOc1ccc(-n2c(C)nc3c(cnn3-c3ccc(Cl)cc3)c2=O)cc1 | 238 | -9% (inactive) | -23.6% (inactive) | 96.9 | 2.1% (inactive) | 109 | -0.58 (inactive) | -4.1e-06 (inactive) | 0.00771 (inactive) | -2.74% (inactive) | -8.54% (inactive) |
| Cc1coc(NC(=O)CSc2nc(-c3ccncc3)cc(C(F)(F)F)c2C#N)n1 | 740 | -7.9% (inactive) | 16.1% (inactive) | 86.8 | -29.3% (inactive) | 115 | -0.471 (inactive) | -2.9e-05 (inactive) | 0.00557 (inactive) | 5.59% (inactive) | 8.54% (inactive) |
| CC(C)=CC(=O)Nc1ccc(Br)cc1 | 670 | -11.9% (inactive) | -6.6% (inactive) | 73.9 | 5.2% (inactive) | 91.1 | -0.582 (inactive) | -1.3e-05 (inactive) | 0.00668 (inactive) | -88% (inactive) | -158% (inactive) |
| COc1cccc2cc(C(=O)N3CCN(C45CC6CC(CC(C6)C4)C5)CC3)c(=O)oc12 | 213 | 9.1% (inactive) | 17.3% (inactive) | 71.5 | 43.8% (inactive) | 85.2 | -0.443 (inactive) | 2.5e-05 (inactive) | 0.00456 (inactive) | 5.81% (inactive) | 21.6% (inactive) |
| O=C(c1nc2n(n1)C(c1ccc(Cl)cc1)C=C(c1ccccc1)N2)N1CCOCC1 (centres undefined) | 811 | -3.9% (inactive) | 10.6% (inactive) | 126 | 14.2% (inactive) | 110 | -0.0865 (active) | -1.6e-06 (inactive) | 0.00624 (inactive) | 9.43% (inactive) | -4.24% (inactive) |
| C=C(C)CSc1nnc(-c2cccc(S(=O)(=O)N(C)C)c2)n1-c1cc(OC)ccc1OC | 712 | -12.2% (inactive) | 31.2% (active) | 123 | -12.6% (inactive) | 107 | -0.576 (inactive) | 4e-05 (inactive) | 0.00586 (inactive) | 18.8% (inactive) | 34.6% (inactive) |
| CCOC(=O)CN(C)Cc1c[nH]c2ccccc12 | 442 | -2.2% (inactive) | -15.3% (inactive) | 93.9 | 17.6% (inactive) | 78.5 | -0.426 (inactive) | -4.3e-05 (inactive) | 0.00441 (inactive) | 27.3% (inactive) | 36.9% (inactive) |
| Cc1cc(-c2ccccc2)c2c3c(cn2n1)c(=O)n(C)c(=O)n3C | 386 | 2% (inactive) | -0.2% (inactive) | 116 | -14.4% (inactive) | 86.7 | -0.59 (inactive) | -1.7e-06 (inactive) | 0.00111 (inactive) | 17.8% (inactive) | 27.8% (inactive) |
| O=C(Nc1nccs1)c1ccc(Cl)c(S(=O)(=O)N2CCCCC2)c1 | 355 | 1.3% (inactive) | 30.8% (active) | 109 | -4.7% (inactive) | 117 | -0.311 (inactive) | -3.8e-05 (inactive) | 0.00573 (inactive) | 8.7% (inactive) | 7.95% (inactive) |
| c1ccc2c(-c3nc(C4CCCCC4)no3)cc(-c3ccncc3)nc2c1 | 570 | -12.8% (inactive) | 17.4% (inactive) | 73.3 | 48.8% (inactive) | 58.9 | -0.535 (inactive) | -1.6e-05 (inactive) | 0.00839 (inactive) | 11.5% (inactive) | 1.56% (inactive) |
| Cc1ccc(-c2ccc(/C=N/n3cnnc3)o2)cc1Cl | 432 | -1.5% (inactive) | 2.7% (inactive) | 85.3 | 10.4% (inactive) | 110 | -0.555 (inactive) | -1.9e-05 (inactive) | 0.00662 (inactive) | 3.11% (inactive) | -7.7% (inactive) |
| CCN(CC)CC(=O)Nc1ccc(-c2nc3cc(NC(=O)CN(CC)CC)ccc3o2)cc1 | 621 | 4.9% (inactive) | -13.9% (inactive) | 102 | 41.6% (inactive) | 100 | -0.0978 (inactive) | -3.8e-06 (inactive) | 0.00522 (inactive) | -12.5% (inactive) | 92.9% (active) |
| CCCCNC(=O)c1cc(-c2ccc(F)cc2)on1 | 240 | -2.8% (inactive) | 5.2% (inactive) | 106 | -39.2% (inactive) | 120 | -0.483 (inactive) | -3.3e-05 (inactive) | 0.00454 (inactive) | -21.5% (inactive) | -168% (inactive) |
| CCOC(=O)C(CC)(CCC(=O)O)c1csc(N)n1 (centres undefined) | 518 | 9.6% (inactive) | -2.8% (inactive) | 91.6 | 14.4% (inactive) | 98.1 | -0.518 (inactive) | -3.9e-05 (inactive) | 0.00527 (inactive) | 13.6% (inactive) | 18% (inactive) |
| CCC(C)c1ccc(NC(=O)C2CC2)cc1 (centres undefined) | 466 | -11.6% (inactive) | -13.6% (inactive) | 110 | -74.9% (inactive) | 118 | -0.569 (inactive) | -4.3e-05 (inactive) | 0.00602 (inactive) | -20.4% (inactive) | -80.1% (inactive) |
| O=C(COC(=O)c1ccc(NS(=O)(=O)c2ccc3c(c2)OCCO3)cc1)NCC1CCCO1 (centres undefined) | 424 | -18.3% (inactive) | 11.2% (inactive) | 69.5 | 1.1% (inactive) | 100 | -0.555 (inactive) | -3.4e-05 (inactive) | 0.00638 (inactive) | 4.88% (inactive) | 19.1% (inactive) |
| O=C(CNC(=O)c1cccs1)NCCN1CCN(c2ccccc2F)CC1 | 585 | -8.2% (inactive) | -28.3% (inactive) | 99.6 | -19.1% (inactive) | 106 | -0.451 (inactive) | -3.9e-05 (inactive) | 0.00484 (inactive) | 19.5% (inactive) | 17.5% (inactive) |
